ChEMBL document CHEMBL1146868, “Design, synthesis, and biophysical and biological evaluation of a series of pyrrolobenzodiazepine-poly(N-methylpyrrole) conjugates” (J Med Chem, 2006)

Columns and labels:
K562 = assay: Cytotoxicity against human K562 cell line after 96 hrs by MTT assay; assay type: functional; details: K562, 96 h
[1] = tested on: Panel NCI-60 (60 carcinoma cell lines); assay: Cytotoxicity against human NCI60 cell line […]; assay type: functional; details: for CC50: read-out: LC50 (the source's name)
MCF7 [2] = assay: Uptake in human MCF7 cells at 100 uM after 24 hrs; assay type: ADME, cell-based; details: mcf7, 24 h
How it was run: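 MCF-7 cells were exposed to the conjugates for 24 h, at up to 100 µM. Cellular and nuclear uptake was assessed from intrinsic fluorescence.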

Nucleic Acid = assay: Inhibition of DNA transcription at 5 uM; assay type: functional
How it was run: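 In vitro transcription of a DNA template by a viral RNA polymerase. Read-out is the sites where transcription stops and the amount of full-length 266-nt transcript. Activity is expressed as 50% inhibition of full-length transcript synthesis.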

MCF7 [3] = assay: Uptake in human MCF7 cells after <1 hr; assay type: ADME, cell-based; details: mcf7, 1 h

SMILES | GI50 (K562) | GI50 [1] | TGI [1] | CC50 [1] | Drug uptake (MCF7 [2]) | inhibition (Nucleic Acid) | Drug uptake (MCF7 [3])
COC(=O)c1cc(NC(=O)c2cc(NC(=O)c3cc(NC(=O)CCOc4cc5c(cc4OC)C(=O)N4CCC[C@H]4C=N5)cn3C)cn2C)cn1C | 346 nM | 47 nM | 1760 nM | 56200 nM | – | – | –
COC(=O)c1cc(NC(=O)c2cc(NC(=O)c3cc(NC(=O)c4cc(NC(=O)CCCOc5cc6c(cc5OC)C(=O)N5CCC[C@H]5C=N6)cn4C)cn3C)cn2C)cn1C | 47 nM | 7 nM | 18 nM | 1510 nM | Active | 50% | –
COC(=O)CCCOc1cc2c(cc1OC)C(=O)N1CCC[C@H]1C=N2 | 526 nM | 1740 nM | 11800 nM | 46800 nM | – | – | –
COC(=O)c1cc(NC(=O)c2cc(NC(=O)c3cc(NC=O)cn3C)cn2C)cn1C | > 10000 nM | 16600 nM | 44700 nM | 85100 nM | – | – | –
COC(=O)c1cc(NC(=O)c2cc(NC(=O)c3cc(NC(=O)CCCN(C)C)cn3C)cn2C)cn1C | > 10000 nM | 72400 nM | > 100000 nM | > 100000 nM | – | – | –
COC(=O)c1cc(NC(=O)c2cc(NC(=O)c3cc(NC(=O)c4cc(NC(=O)c5cc(NC(=O)CCCOc6cc7c(cc6OC)C(=O)N6CCC[C@H]6C=N7)cn5C)cn4C)cn3C)cn2C)cn1C | 83 nM | 9 nM | 29 nM | 1260 nM | Active | 50% | –
COC(=O)c1cc(NC(=O)c2cc(NC(=O)CCCOc3cc4c(cc3OC)C(=O)N3CCC[C@H]3C=N4)cn2C)cn1C | 7.1 nM | 11 nM | 120 nM | 10000 nM | Active | 50% | –
COC(=O)c1cc(NC(=O)c2cc(NC(=O)c3cc(NC(=O)CCCOc4cc5c(cc4OC)C(=O)N4CCC[C@H]4C(=O)N5)cn3C)cn2C)cn1C | > 10000 nM | 49000 nM | > 50000 nM | > 50000 nM | – | – | –
C=C1C[C@H]2C=Nc3cc(OCCCOc4cc5c(cc4OC)C(=O)N4CC(=C)C[C@H]4C=N5)c(OC)cc3C(=O)N2C1 [SJG-136] | 3.8 nM | 7.4 nM | 87.1 nM | 562 nM | – | – | –
COC(=O)c1cc(NC(=O)c2cc(NC(=O)c3cc(NC(=O)CCCOc4cc5c(cc4OC)C(=O)N4CCC[C@H]4C=N5)cn3C)cn2C)cn1C | 41 nM | 15 nM | 32 nM | 1070 nM | Active | 50% | –
COC(=O)c1cc(NC(=O)CCCOc2cc3c(cc2OC)C(=O)N2CCC[C@H]2C=N3)cn1C | 51 nM | 47 nM | 323 nM | 11500 nM | – | 50% | Active
COC(=O)c1cc(NC(=O)c2cc(NC(=O)c3cc(NC(=O)c4cc(NC(=O)c5cc(NC(=O)c6cc(NC(=O)CCCOc7cc8c(cc7OC)C(=O)N7CCC[C@H]7C=N8)cn6C)cn5C)cn4C)cn3C)cn2C)cn1C | 30 nM | 8 nM | 54 nM | 1900 nM | Active | 50% | –
